Most compounds without a hit are left out; they make up all but 2.3% or so of the library.
MEKK2wt PB1 HTS: raises or lowers MEK5 binding to wildtype human MEKK2 PB1 domain | bead flow cytometry, Alexa488-MEK5 binding to MEKK2 WT; actives lie on both sides | binding response (% of control), % at 10 µM | 290,000 compounds, 1.1% hits | AID 1531; in the data active = binding response below about 67% or above about 130%
MEKK3 PB1 HTS: modulators (inhibitors or enhancers) of MEK5 binding to human MEKK3 PB1 domain. Q99759. AID 1529. 290,000 compounds, 1.4% hits. bead-based flow cytometry, Alexa488-MEK5 binding to MEKK3; actives lie on both sides; 0 = blocked by unlabeled MEK5, 100 = vehicle. binding response (% of control), % at 10 µM;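 active = binding response more than 3 SD above or below the average of its plate-row segment, actives on both sides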;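 also: Alexa488 bead fluorescence after subtracting the streptavidin-only scavenger bead signal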
Target sequence (Q99759 whole entry, looked up, the tested form may be a part): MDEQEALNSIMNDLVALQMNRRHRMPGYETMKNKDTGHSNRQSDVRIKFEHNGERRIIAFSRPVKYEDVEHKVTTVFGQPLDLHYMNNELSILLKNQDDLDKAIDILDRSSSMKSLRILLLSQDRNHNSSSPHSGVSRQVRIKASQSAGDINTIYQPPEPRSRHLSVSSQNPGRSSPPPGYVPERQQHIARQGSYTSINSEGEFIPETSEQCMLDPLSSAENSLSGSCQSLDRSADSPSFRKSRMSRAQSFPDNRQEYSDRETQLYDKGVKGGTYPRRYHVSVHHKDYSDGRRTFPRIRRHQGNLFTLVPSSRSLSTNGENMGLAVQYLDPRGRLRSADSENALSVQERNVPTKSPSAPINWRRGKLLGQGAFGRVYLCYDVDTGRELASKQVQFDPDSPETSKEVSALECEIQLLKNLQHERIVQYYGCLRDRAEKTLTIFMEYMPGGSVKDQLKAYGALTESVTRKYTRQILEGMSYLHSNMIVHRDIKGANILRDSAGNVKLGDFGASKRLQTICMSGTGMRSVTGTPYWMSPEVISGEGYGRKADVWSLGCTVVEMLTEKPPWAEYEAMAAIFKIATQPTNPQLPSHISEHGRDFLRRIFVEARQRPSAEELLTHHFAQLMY
ABCG2 block: blocks JC-1 efflux by human ABCG2 transporter; IgMXP3 cells, flow cytometry; inhibition, % at 6.6 µM; 190,000 compounds, 0.1% hits; AID 1325;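 active = inhibition above 80%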;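 also: 0% = DMSO and 100% = nicardipine control wells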
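Test system: IgMXP3 (ABCG2) plus far-red-tagged CCRF-Adr (ABCB1) cells / Amount: 3 million cells/mL in well / Reagent: JC-1 transporter substrate / Timing: 10 min compound exposure, 25 °C / Signal: flow cytometry, 530 nm JC-1 signal / Read-out: percent efflux inhibition, scaled nicardipine 100% to DMSO 0% / Benchmarks: nicardipine as high control, DMSO as low control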
MEKK2 mut-MEK5: signal of MEK5 binding to mutant human MEKK2 PB1 domain | bead flow cytometry, Alexa488-MEK5 binding to MEKK2 mutant | percent response, % at 10 µM | 290,000 compounds, 0.35% hits | AID 1530; in the data active = percent response above about 24%, passing the limit was not always enough
ABCB1 inh: blocks JC-1 efflux by human ABCB1 transporter; P08183; CCRF-Adr cells, flow cytometry; inhibition, % at 6.6 µM; 190,000 compounds, 0.067% hits; in the data active = inhibition above about 40%;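 also: 0% = vehicle and 100% = reference inhibitor; higher value means more JC-1 retained so stronger ABCB1 efflux block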
MEKK2wt confirm: raises or lowers MEK5 binding to wildtype human MEKK2, retest. bead flow cytometry, Alexa488-MEK5 binding to MEKK2 WT; actives lie on both sides. shares compounds with MEKK3 PB1 HTS. binding response (% of control), % at 10 µM. 5,900 compounds, 2.4% hits; in the data active = binding response below about 16% or above about 210%; inactive = in between
MEKK2mut confirm: signal of MEK5 binding to mutant human MEKK2, retest; shares compounds with MEKK3 PB1 HTS; bead flow cytometry, Alexa488-MEK5 binding to MEKK2 mutant; percent response, % at 10 µM; 5,900 compounds, 2% hits; AID 1893; in the data active = percent response mostly above about 71%, no sharp cut-off; inactive = mostly below about 38%;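 also: higher means compound restores mutant binding toward wildtype level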
MEKK3-MEK5 inh: MEKK3-MEK5 PB1 inhibition, single concentration confirmation; shares compounds with MEKK3 PB1 HTS; bead flow cytometry, Alexa488-MEK5 binding to MEKK3; active compounds read low; binding response (% of control), % at 10 µM; 5,900 compounds, 1.8% hits; AID 1894;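 active = binding response below 72% of control, or above a set upper limit, though filed actives all read lower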;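 also: 100% = DMSO only wells and 0% = binding blocked by excess unlabeled MEK5; lower values mean stronger disruption of MEK5 binding to MEKK3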
An asterisk follows results filed as active; . = no result given; [ ] = another dose, or the depositor's remark.

SMILES | MEKK2wt PB1 HTS | MEKK3 PB1 HTS | ABCG2 block | MEKK2 mut-MEK5 | ABCB1 inh | MEKK2wt confirm | MEKK2mut confirm | MEKK3-MEK5 inh
Cc1cccc(NC(=O)CSc2nnc(CNC(=O)c3ccco3)n2C)c1 | 111 | 109 | . | 6 | . | . | . | .
Cc1ccc(CC(=O)O/N=C(\N)c2ccncc2)cc1 | 102 | 96 | . | 4 | . | . | . | .
CN1CCN(c2ccc(NC(=O)c3sc4ccccc4c3Cl)cc2)CC1 | 121 | 113 | 0 | 2 | 0 | . | . | .
COc1ccc(N=C2NC(=O)/C(=C\C=C\c3ccco3)S2)cc1 | 90 | 99 | -2 | -9 | -1 | . | . | .
CCc1nc(SCC(=O)Nc2ccc(F)cc2)c2c(=O)n(C)c(=O)n(C)c2n1 | 102 | 103 | . | 0 | . | . | . | .
COc1cccc(N2C(=O)C3ON(c4ccccc4)C(c4cccs4)C3C2=O)c1 (configuration not stated) | 105 | 102 | 1 | 2 | 0 | . | . | .
C=C(C)Cn1c(CCn2c3ccccc3c3ccccc32)n[nH]c1=S | 102 | 134* | -8 | 4 | -1 | 91 | 1 | 101
CCCCCCCNC(=O)C1(CC2CC(c3ccc(Cl)cc3)=NO2)CCNCC1 (configuration not stated) | 158* | 106 | . | 11 | . | 150 | 22 | 105
Cc1cc(C(=O)COC(=O)Cc2n[nH]c(=O)c3ccccc23)c(C)n1-c1ccc2c(c1)OCCO2 | 102 | 135* | 38 | 0 | 11 | 101 | -5 | 96
NS(=O)(=O)c1ccc(CCNC(=O)c2ccccc2Cc2ccccc2)cc1 | 104 | 102 | . | -1 | . | . | . | .
Cc1csc(N2CCN(c3cc4c(cc3Cl)nc(-c3ccncc3)n4CCCN3CCCC3)CC2)n1 | 147* | 102 | . | 22 | . | 164 | 51 | 107
O=C(NCC(=O)N(CC1CCCO1)C(C(=O)NC1CCCCC1)c1ccccc1)c1cccs1 (configuration not stated) | 99 | 98 | 3 | -1 | 1 | . | . | .
Cc1cccc(N2CCN(C(=O)CN3C(=O)C4CC=CCC4C3=O)CC2)c1C (configuration not stated) | 85 | 67*[inhibitor] | 8 | -2 | 2 | 96 | 4 | 101
CC1C(=O)C(C)C(c2cccs2)NC1c1cccs1 (configuration not stated) | 124 | 127* | 2 | 8 | 0 | 130 | 11 | 104
CCOC(=O)c1cnc2cc(Cl)c(OC)cc2c1NCC1CCCO1 (configuration not stated) | 136* | 115 | 7 | 13 | 12 | 104 | -1 | 106
CC(=O)c1c(N2CCN(CCO)CC2)nc(=S)n(-c2ccccc2)c1C | 103 | 104 | 11 | 1 | 1 | . | . | .
CN(C)S(=O)(=O)N1CCN(CC(O)COc2ccc3cc(Br)ccc3c2)CC1 (configuration not stated) | 134* | 107 | 17 | 19 | 1 | 151 | 27 | 112
Nc1ccc(Oc2ccc(Br)cc2)cc1 | 97 | 72*[inhibitor] | 0 | -1 | 0 | 104 | 4 | 103
NC(=O)C1CCN(C(=O)CC2(CC(=O)O)CCCC2)CC1 | 100 | 99 | . | -1 | . | . | . | .
CCCCN(C)CCNC(=O)C(=O)c1c(C)[nH]c2ccccc12 | 84 | 75*[inhibitor] | 0 | -4 | 0 | 99 | -4 | 101
Cc1ccc(NC(=O)c2ccc(NCCc3ccccc3)c([N+](=O)[O-])c2)cc1F | 5.0*[inhibitor] | 107 | 3 | 5 | -1 | 119 | 7 | 109
C#CCOCCOCCOCCNc1nc(N2CCN(C(=O)[C@H](CCCCN)n3cc(C(N)CO)nn3)CC2)nc(N2CCN(C(=O)[C@H](CCC(=O)O)n3cc(C(N)Cc4ccc(O)cc4)nn3)CC2)n1 (some centres not stated) | 106 | 102 | . | 7 | . | . | . | .
C/C(CC(=O)Nc1cccc(Cl)c1Cl)=N\NC(=O)C(=O)N1CCCC1 | 99 | 98 | . | 2 | . | . | . | .
COc1ccccc1-n1c(-c2ccccc2)c[nH]c1=S | 65 | 49*[inhibitor] | -1 | -21 | -1 | 87 | -5 | 88
Cc1ccc(N(C(=O)CNC(=O)c2cccs2)C(C(=O)NC2CCCC2)c2ccncc2)cc1 (configuration not stated) | 98 | 101 | . | 2 | . | . | . | .
SMILES | MEKK2wt PB1 HTS | MEKK3 PB1 HTS | ABCG2 block | MEKK2 mut-MEK5 | ABCB1 inh | MEKK2wt confirm | MEKK2mut confirm | MEKK3-MEK5 inh
CC#CCN1c2ccccc2[C@]23C[C@@H](C(=O)OC)N(C(=O)NC(C)(C)C)C2=NC(C(=O)OC)=C(C(=O)OC)[C@H]13 | 100 | 103 | . | 0 | . | . | . | .
COc1ccc2c(c1)CCc1cnc(N)nc1-2 | 99 | 102 | 23 | 2 | 0 | . | . | .
O=C(CSc1nc2ccccc2s1)N1N=C(c2cccs2)CC1c1ccc(F)cc1 (configuration not stated) | 95 | 73*[inhibitor] | 1 | -1 | 0 | 95 | -7 | 98
Cc1cc(C)c(C(=O)N(CCN(C)C)CC2CCCN(Cc3ccccc3F)C2)o1 (configuration not stated) | 116 | 98 | . | 4 | . | . | . | .
COc1ccccc1CNC(=O)c1cn(C)c2ccc(S(=O)(=O)N3CCCCC3)cc2c1=O | 108 | 127 | 1 | 192* | 1 | 98 | -8 | 99
COc1ccc(N/C=C\C(=O)c2ccc3c(c2)OCO3)cc1 | -1.0*[inhibitor] | 1.0*[inhibitor] | 4 | -9 | 1 | 99 | 0 | 106
CNS(=O)(=O)c1cccc(C(=O)NNC(=O)c2ccc(COc3ccccc3)cc2)c1 | 102 | 103 | . | 1 | . | . | . | .
COc1ccc(OC)c(NC(=O)NNC(=O)COc2ccc([N+](=O)[O-])cc2)c1 | 106 | 101 | . | 6 | . | . | . | .
CCOc1ccc2noc3c2c1C(=O)c1ccccc1-3 | . | . | 5 | . | 3 | . | . | .
Fc1ccc(-[n+]2nc(Nc3ccccc3)sc2-c2cccc(Cl)c2Cl)cc1 | 128 | 105 | . | 23 | . | . | . | .
COCCNC(=O)COc1ncnc2scc(-c3ccc(F)cc3)c12 | 127 | 143* | 2 | 6 | 0 | 110 | 7 | 106
CCN1CCN(Cc2c(O)ccc3c2O/C(=C\C=C\c2ccccc2OC)C3=O)CC1 | 95 | 133* | 2 | 0 | 2 | 92 | -3 | 97

Compound activity deposited in PubChem by NMMLSC.
